Experimental data as given in article PMC7717620 (Nucleosides, nucleotides & nucleic acids, 2019).
Entries after “also recorded” stand apart in the source; their conditions may differ.

Key:
human cardiomyocytes [1] = assay: recording of human cardiomyocyte beating patterns; type: cell-based; settings: for change in beating rate or rhythm of cardiomyocytes (observation): all three concentrations (2, 10 and 50 μM), up to 48 h
human cardiomyocytes [2] = assay: cellular accumulation and metabolism in human cardiomyocytes; type: in vitro ADME; settings: 10 μM
HepG2 cells = assay: intracellular metabolism in HepG2 cells; type: in vitro ADME, human; settings: HepG2, 50 μM, 4 h
[3] = tested on: primary monkey hepatocytes; assay: intracellular metabolism in primary monkey hepatocytes; type: in vitro ADME; settings: 50 μM, 4 h
primary rat hepatocytes = assay: intracellular metabolism in primary rat hepatocytes; type: in vitro ADME; settings: 50 μM, 4 h
[4] = tested on: HCV genotype 1 b RNA replication; assay: subgenomic HCV replicon system, inhibition of HCV RNA replication in Huh-7 cells; type: cell-based, hepatitis C virus; settings: HCV genotype 1 b subgenomic replicon
How it was run: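 HCV genotype 1b subgenomic replicon in Huh-7 cells. HCV RNA and cellular ribosomal RNA were extracted and amplified, so replication and cytotoxicity were read in the same cells.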

primary dog hepatocytes = assay: intracellular metabolism in primary dog hepatocytes; type: in vitro ADME; settings: 50 μM, 4 h
[5] = tested on: primary human hepatocytes; assay: intracellular metabolism in primary human hepatocytes; type: in vitro ADME; settings: 50 μM, 4 h
Huh-7 cells = assay: intracellular metabolism in Huh-7 cells; type: in vitro ADME, human; settings: Huh-7, 50 μM, 4 h
[6] = tested on: primary mouse hepatocytes; assay: intracellular metabolism in primary mouse hepatocytes; type: in vitro ADME; settings: 50 μM, 4 h

CC(C)(CO)C(=O)SCCOP(=O)(NCc1ccccc1)OC[C@H]1O[C@@H](n2cnc3c(=O)[nH]c(N)nc32)[C@](C)(O)[C@@H]1O (mixture of isomers) [IDX-184, S-(2-(((((2R,3R,4R,5R)-5-(2-Amino-6-oxo-1,6-dihydro-9H-purin-9-yl)-3,4-dihydroxy-4-methyltetrahydrofuran-2-yl)methoxy)(benzylamino)phosphoryl)oxy)ethyl) 3-hydroxy-2,2-dimethylpropanethioate]
Beating rate of human cardiomyocytes (human cardiomyocytes [1]; 2 μM, 2 h): 32.0 ± 0 beats/minute | Beating rate of human cardiomyocytes (human cardiomyocytes [1]; 2 μM, 4 h): 31.5 ± 0.7 beats/minute | Beating rate of human cardiomyocytes (human cardiomyocytes [1]; 2 μM, 8 h): 37.0 ± 1.4 beats/minute | Beating rate of human cardiomyocytes (human cardiomyocytes [1]; 2 μM, 12 h): 36.0 ± 1.4 beats/minute | Beating rate of human cardiomyocytes (human cardiomyocytes [1]; 2 μM, 24 h): 32.5 ± 0.7 beats/minute | Beating rate of human cardiomyocytes (human cardiomyocytes [1]; 2 μM, 48 h): 24.0 ± 1.4 beats/minute | Beating rate of human cardiomyocytes (human cardiomyocytes [1]; 10 μM, 2 h): 30.0 ± 1.4 beats/minute | Beating rate of human cardiomyocytes (human cardiomyocytes [1]; 10 μM, 4 h): 30.0 ± 0 beats/minute | Beating rate of human cardiomyocytes (human cardiomyocytes [1]; 10 μM, 8 h): 34.0 ± 0 beats/minute | Beating rate of human cardiomyocytes (human cardiomyocytes [1]; 10 μM, 12 h): 34.0 ± 1.4 beats/minute | Beating rate of human cardiomyocytes (human cardiomyocytes [1]; 10 μM, 24 h): 31.0 ± 1.4 beats/minute | Beating rate of human cardiomyocytes (human cardiomyocytes [1]; 10 μM, 48 h): 25.0 ± 1.4 beats/minute | Beating rate of human cardiomyocytes (human cardiomyocytes [1]; 50 μM, 2 h): 33.0 ± 0 beats/minute | Beating rate of human cardiomyocytes (human cardiomyocytes [1]; 50 μM, 4 h): 31.5 ± 0.7 beats/minute | Beating rate of human cardiomyocytes (human cardiomyocytes [1]; 50 μM, 8 h): 34.5 ± 0.7 beats/minute | Beating rate of human cardiomyocytes (human cardiomyocytes [1]; 50 μM, 12 h): 34.5 ± 0.7 beats/minute | Beating rate of human cardiomyocytes (human cardiomyocytes [1]; 50 μM, 24 h): 34.5 ± 4.9 beats/minute | Beating rate of human cardiomyocytes (human cardiomyocytes [1]; 50 μM, 48 h): 27.5 ± 0.7 beats/minute | change in beating rate or rhythm of cardiomyocytes (observation) (human cardiomyocytes [1]): no obvious beating rate change; also recorded: no apparent change in beating; also recorded: no apparent changes to beat rate or rhythm | Intracellular concentration in human cardiomyocytes: Prodrugs (human cardiomyocytes [2]; 4 h): 21 ± 1 pmol/10^6 cells | Intracellular concentration in human cardiomyocytes: Prodrugs (human cardiomyocytes [2]; 8 h): 9.8 ± 1.4 pmol/10^6 cells | intact prodrug level, times lower than BMS-986094 (human cardiomyocytes [2]; human cardiomyocytes, 8 h): 83 times | Intracellular concentration: Prodrugs (HepG2 cells): 21 ± 1 pmol/10^6 cells | Intracellular concentration: Prodrugs [3]: 75 ± 3 pmol/10^6 cells | Intracellular concentration: Prodrugs (primary rat hepatocytes): 1,100 ± 471 pmol/10^6 cells | Replicon Huh-7 EC50 [4]: sub-micromolar | Intracellular concentration: Prodrugs (primary dog hepatocytes): 110 ± 2 pmol/10^6 cells | Intracellular concentration: Prodrugs [5]: 160 ± 18 pmol/10^6 cells | Intracellular concentration: Prodrugs (Huh-7 cells): 11 ± 1 pmol/10^6 cells | Intracellular concentration: Prodrugs [6]: 220 ± 3 pmol/10^6 cells

CC(C)OC(=O)[C@H](C)N[P@](=O)(OC[C@H]1O[C@@H](n2ccc(=O)[nH]c2=O)[C@](C)(F)[C@@H]1O)Oc1ccccc1 [Sofosbuvir, sofosbuvir]
Beating rate of human cardiomyocytes (human cardiomyocytes [1]; 2 μM, 2 h): 36.5 ± 2.1 beats/minute | Beating rate of human cardiomyocytes (human cardiomyocytes [1]; 2 μM, 4 h): 35.0 ± 1.4 beats/minute | Beating rate of human cardiomyocytes (human cardiomyocytes [1]; 2 μM, 8 h): 38.5 ± 0.7 beats/minute | Beating rate of human cardiomyocytes (human cardiomyocytes [1]; 2 μM, 12 h): 36.5 ± 0.7 beats/minute | Beating rate of human cardiomyocytes (human cardiomyocytes [1]; 2 μM, 24 h): 33.0 ± 0 beats/minute | Beating rate of human cardiomyocytes (human cardiomyocytes [1]; 2 μM, 48 h): 25.5 ± 0.7 beats/minute | Beating rate of human cardiomyocytes (human cardiomyocytes [1]; 10 μM, 2 h): 34.0 ± 1.4 beats/minute | Beating rate of human cardiomyocytes (human cardiomyocytes [1]; 10 μM, 4 h): 33.0 ± 1.4 beats/minute | Beating rate of human cardiomyocytes (human cardiomyocytes [1]; 10 μM, 8 h): 35.0 ± 1.4 beats/minute | Beating rate of human cardiomyocytes (human cardiomyocytes [1]; 10 μM, 12 h): 33.5 ± 0.7 beats/minute | Beating rate of human cardiomyocytes (human cardiomyocytes [1]; 10 μM, 24 h): 30.0 ± 0 beats/minute | Beating rate of human cardiomyocytes (human cardiomyocytes [1]; 10 μM, 48 h): 23.0 ± 0 beats/minute | Beating rate of human cardiomyocytes (human cardiomyocytes [1]; 50 μM, 2 h): 32.5 ± 0.7 beats/minute | Beating rate of human cardiomyocytes (human cardiomyocytes [1]; 50 μM, 4 h): 32.0 ± 0 beats/minute | Beating rate of human cardiomyocytes (human cardiomyocytes [1]; 50 μM, 8 h): 34.5 ± 0.7 beats/minute | Beating rate of human cardiomyocytes (human cardiomyocytes [1]; 50 μM, 12 h): 33.0 ± 1.4 beats/minute | Beating rate of human cardiomyocytes (human cardiomyocytes [1]; 50 μM, 24 h): 29.5 ± 0.7 beats/minute | Beating rate of human cardiomyocytes (human cardiomyocytes [1]; 50 μM, 48 h): 23.5 ± 0.7 beats/minute | change in beating rate or rhythm of cardiomyocytes (observation) (human cardiomyocytes [1]): no apparent change in beating rate or rhythm | Intracellular concentration in human cardiomyocytes: Prodrugs (human cardiomyocytes [2]; 4 h): 56 ± 3 pmol/10^6 cells | Intracellular concentration in human cardiomyocytes: Prodrugs (human cardiomyocytes [2]; 8 h): 42 ± 4 pmol/10^6 cells
